From ChEMBL document CHEMBL4406880, “Design, synthesis, and bioactivity of dihydropyrimidine derivatives as kinesin spindle protein inhibitors” (Bioorg Med Chem, 2019)

Assays:
Type in all cases: functional
SW-620 = experiment: Growth inhibition of human SW620 cells incubated for 48 hrs by sulforhodamine B assay; settings: SW-620, 48 h
How it was run: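 NCI-60 five-dose SRB assay. Cells were exposed for 48 h to tenfold dilutions of 0.01, 0.1, 1, 10 and 100 µM, in RPMI 1640 with 5% FBS. Plates fixed with TCA at the time of drug addition served as the time-zero reference. GI50 is the concentration giving a 50% reduction in net growth. TGI is total growth inhibition. LC50 is a net 50% loss of the initial cells.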

Malme-3M [1] = experiment: Growth inhibition of human MALME-3M cells incubated for 48 hrs by sulforhodamine B assay
How it was run: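 NCI-60 five-dose SRB assay in RPMI 1640 with 5% FBS, 37 °C, 5% CO2. Compound given at five tenfold dilutions, 0.01–100 µM, for 48 h. Adherent cells fixed with TCA, suspension cells with 16% final TCA. Bound SRB read at 515 nm and growth calculated against time-zero and untreated controls. GI50 taken from dose–response curves as the concentration giving a 50% decrease in net cell growth.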

BT-549 = experiment: Growth inhibition of human BT549 cells incubated for 48 hrs by sulforhodamine B assay; settings: BT-549, 48 h
How it was run: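 NCI-60 five-dose mode: five tenfold dilutions (0.01, 0.1, 1, 10, 100 µM) are applied for 48 h to cells in RPMI 1640 with 5% FBS at 37 °C. Endpoint is TCA fixation with sulforhodamine B read at 515 nm. % growth comes from the 0 h and control absorbances. GI50 is the concentration giving a 50% reduction in net cell growth.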

SNB-75 = experiment: Cell cycle arrest in human SNB75 cells assessed as accumulation in preG1 phase at 2 uM incubated for 24 hrs by propidium iodide based flow cytometry (reference value: 1.85 %)
How it was run: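 SNB-75 cells were exposed to 2 µM for 24 h at 37 °C, 5% CO2, then washed with PBS and fixed in 70% ethanol on ice for 15 min. They were stained 1 h at room temperature with 50 µg/mL propidium iodide, 0.1 mg/mL RNase A and 0.05% Triton X-100. DNA content was read by flow cytometry to give the % of cells in pre-G1, G0/G1, S and G2/M.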

SF-268 = experiment: Growth inhibition of human SF268 cells assessed as cell viability at 100 uM incubated for 48 hrs by sulforhodamine B assay; settings: SF-268, 48 h, read-out: Activity
NCI-H23 = experiment: Growth inhibition of human NCI-H23 cells assessed as cell viability at 100 uM incubated for 48 hrs by sulforhodamine B assay; settings: NCI-H23, 48 h, read-out: Activity
NCI-H226 = experiment: Growth inhibition of human NCI-H226 cells assessed as cell viability at 100 uM incubated for 48 hrs by sulforhodamine B assay; settings: NCI-H226, 48 h, read-out: Activity
MOLT-4 [2] = experiment: Growth inhibition of human MOLT4 cells assessed as cell viability at 100 uM incubated for 48 hrs by sulforhodamine B assay; settings: MOLT-4, 48 h, read-out: Activity
MCF7 [3] = experiment: Growth inhibition of human MCF7 cells assessed as cell viability at 1 uM incubated for 48 hrs by sulforhodamine B assay; settings: MCF7, 48 h, read-out: Activity
RXF 393 = experiment: Growth inhibition of human RXF393 cells assessed as cell viability at 1 uM incubated for 48 hrs by sulforhodamine B assay; settings: RXF 393, 48 h, read-out: Activity
Malme-3M [4] = experiment: Growth inhibition of human MALME-3M cells assessed as cell viability at 1 uM incubated for 48 hrs by sulforhodamine B assay; settings: read-out: Activity
SNB-19 = experiment: Growth inhibition of human SNB19 cells assessed as cell viability at 1 uM incubated for 48 hrs by sulforhodamine B assay; settings: SNB-19, 48 h, read-out: Activity
KM12 = experiment: Growth inhibition of human KM12 cells assessed as cell viability at 1 uM incubated for 48 hrs by sulforhodamine B assay; settings: KM12, 48 h, read-out: Activity
HT-29 = experiment: Growth inhibition of human HT-29 cells assessed as cell viability at 1 uM incubated for 48 hrs by sulforhodamine B assay; settings: HT-29, 48 h, read-out: Activity
EKVX [5] = experiment: Growth inhibition of human EKVX cells assessed as cell viability at 1 uM incubated for 48 hrs by sulforhodamine B assay; settings: read-out: Activity
Hs-578T = experiment: Growth inhibition of human Hs 578T cells assessed as cell viability at 0.1 uM incubated for 48 hrs by sulforhodamine B assay; settings: read-out: Activity
PC-3 = experiment: Growth inhibition of human PC3 cells assessed as cell viability at 0.1 uM incubated for 48 hrs by sulforhodamine B assay; settings: PC-3, 48 h, read-out: Activity
IGROV-1 = experiment: Growth inhibition of human IGROV1 cells assessed as cell viability at 0.1 uM incubated for 48 hrs by sulforhodamine B assay; settings: IGROV-1, 48 h, read-out: Activity
HCT-116 = experiment: Growth inhibition of human HCT116 cells assessed as cell viability at 0.1 uM incubated for 48 hrs by sulforhodamine B assay; settings: HCT-116, 48 h, read-out: Activity
MCF7 [6] = experiment: Growth inhibition of human MCF7 cells assessed as cell viability at 0.001 uM incubated for 48 hrs by sulforhodamine B assay relative to control; settings: MCF7, 48 h, read-out: Activity
A498 = experiment: Growth inhibition of human A498 cells assessed as cell viability at 0.001 uM incubated for 48 hrs by sulforhodamine B assay relative to control; settings: A498, 48 h, read-out: Activity
OVCAR-8 = experiment: Growth inhibition of human OVCAR8 cells assessed as cell viability at 0.001 uM incubated for 48 hrs by sulforhodamine B assay relative to control; settings: OVCAR-8, 48 h, read-out: Activity
EKVX [7] = experiment: Growth inhibition of human EKVX cells assessed as cell viability at 0.001 uM incubated for 48 hrs by sulforhodamine B assay relative to control; settings: read-out: Activity
MOLT-4 [8] = experiment: Growth inhibition of human MOLT4 cells assessed as cell viability at 0.001 uM incubated for 48 hrs by sulforhodamine B assay relative to control; settings: MOLT-4, 48 h, read-out: Activity
CAKI-1 = experiment: Growth inhibition of human Caki1 cells assessed as cell viability at 100 uM incubated for 48 hrs by sulforhodamine B assay; settings: CAKI-1, 48 h, read-out: Activity
TK-10 = experiment: Growth inhibition of human TK10 cells assessed as cell viability at 100 uM incubated for 48 hrs by sulforhodamine B assay; settings: TK-10, 48 h, read-out: Activity

Work on CC1=C(C(=O)OCc2ccccc2)C(c2ccc3c(c2)OCO3)n2c(nc3ccccc32)N1 (racemic) yielded a GI50 (SW-620; read-out: GI50) of 0.39 µM, an LC50 (concentration causing 50% net loss of initial cells) (SW-620; read-out: LC50) greater than 100 µM and a TGI (SW-620; read-out: TGI) greater than 100 µM. It also gave a GI50 (SW-620; read-out: pGI50 (converted)) of 0.389 µM, an LC50 (concentration causing 50% net loss of initial cells) (SW-620; read-out: pLC50 (converted)) greater than 100 µM and a TGI (SW-620; read-out: pTGI) greater than 100 µM. For the same compound, the GI50 (Malme-3M [1]; read-out: GI50) was 0.44 µM, the LC50 (Malme-3M [1]; read-out: LC50) was greater than 100 µM and the TGI (Malme-3M [1]; read-out: TGI) was greater than 100 µM. For the same compound, the GI50 (Malme-3M [1]; read-out: pGI50 (converted)) was 0.437 µM, the LC50 (Malme-3M [1]; read-out: pLC50 (converted)) was greater than 100 µM and the TGI (Malme-3M [1]; read-out: pTGI) was greater than 100 µM. It also gave a GI50 (BT-549; read-out: GI50) of 0.92 µM, a CC50 (BT-549; read-out: LC50 (the source's name)) greater than 100 µM and a TGI (BT-549; read-out: TGI) greater than 100 µM. The GI50 (BT-549; read-out: pGI50 (converted)) was 0.912 µM, the CC50 (BT-549; read-out: pLC50 (the source's name) (converted)) was greater than 100 µM and the TGI (BT-549; read-out: pTGI) was greater than 100 µM. It also gave an Activity (SNB-75) of 24.82%, a viability at 100 µM (SF-268) of 9% and a viability at 100 µM (NCI-H23) of 44%. For the same compound, the viability at 100 µM (NCI-H226) was 64%, the viability at 100 µM (MOLT-4 [2]) was 33% and the viability at 1 µM (MCF7 [3]) was 14%. The viability at 1 µM (RXF 393) was 7%, the viability at 1 µM (Malme-3M [4]) was 30% and the viability at 1 µM (SNB-19) was 35%. For the same compound, the viability at 1 µM (KM12) was 19%, the viability at 1 µM (HT-29) was 8% and the viability at 1 µM (EKVX [5]) was 41%. It also gave a viability at 0.1 µM (Hs-578T) of 88%, a viability at 0.1 µM (PC-3) of 91% and a viability at 0.1 µM (IGROV-1) of 93%. For the same compound, the viability at 0.1 µM (HCT-116) was 100%, the viability at 0.001 µM (MCF7 [6]) was 86% and the viability at 0.001 µM (A498) was 81%. It also gave a viability at 0.001 µM (OVCAR-8) of 95%, a viability at 0.001 µM (EKVX [7]) of 91% and a viability at 0.001 µM (MOLT-4 [8]) of 96%. For the same compound, the viability at 100 µM (CAKI-1) was 23% and the viability at 100 µM (TK-10) was 68%.
